Redox H2O2 prof: compounds producing H2O2 with reducing agent – biochemical, NIH compound library profiling, artefact control for MLSCN library redox annotation, primary screen | 200,000 compounds, 0.03% hits | DTT-dependent redox cycling H2O2, phenol red/HRP absorbance; 100% = 100 µM peroxide control, 0% = buffer | activation, % at 10 µM;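 active = activation of at least 50% relative to the plate's high and low controls in the primary single-dose screen; inactive = activation below 50%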;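 also: compound incubated with DTT at 0.8 mM final as the reducing agent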
MT stabilizer: stabilizes microtubules in HeLa cells. HeLa tubulin immunostaining HCS, 24 h; share of cells brighter than vehicle mean+2SD. 200,000 compounds, 0.83% hits. % tubulin-high responders, % at 10 µM. AID 2205;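 active = plate Z-score above 3 for both tubulin-high and condensed-nucleus cell shares, with cell loss under 80%, at 10 µM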;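 also: anti alpha tubulin signal scored within the nucleus-defined area of each cell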
KCC2 mod: KCC2 (human) Cl- transport modulation; Q9H2X9; B-score of Tl+ flux slope (higher = more flux/activation; lower = inhibition) at 10 µM; KCC2 cells, thallium flux FluoZin-2 fluorescence; AID 1456; 190,000 compounds, 2.2% hits;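 active = thallium flux slope and its plate-corrected score both differing from the plate sample mean at a set confidence after two filtering rounds, in either direction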;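 also: slope of fluorescence scaled to starting intensity during 10 to 20 s after thallium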
b-catenin transl: beta-catenin nuclear translocation modulation; HeLa beta-catenin nuclear translocation, immunofluorescence imaging; nuclear translocation activity, % at 5 µM; 190,000 compounds, 0.3% hits;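 active = nuclear translocation activity above 50% at 5 µM, with a well cell count of 50 or more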;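 also: per-cell ratio of nuclear to cytoplasmic median beta-catenin stain intensity; plate controls were DMSO negative control for no effect and GSK-3 inhibitor IX positive control for full effect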
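Test system: human HeLa cells, endogenous beta-catenin. Times: 24 h compound exposure, 37°C. Measured by: beta-catenin immunofluorescence imaging with DAPI.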
ROMK primary: modulators of human ROMK potassium channel; P48048; 130,000 compounds, 2% hits; Tet-inducible ROMK, thallium flux fluorescence; actives lie on both sides; B-score at 10 µM;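 active = signal ratio slope over the read window, or its plate-corrected B-score, at least 3 SD from the plate mean, either direction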;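 also: B-score of the F/F0 ratio slope over 7 to 12 s after thallium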
ROMK hit retest: confirmation of human ROMK potassium channel modulators; shares compounds with ROMK primary; 3,000 compounds, 54% hits; ROMK thallium flux, fluorescence ratio; active compounds read low; normalized thallium flux (F/F0 slope) at 10 µM; AID 1917;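 active = Flux at 10 µM at least 3 SD below or above vehicle control mean in one or both replicates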
The depositor's hits bear a star. In the library only some 3.7% were active in any assay of this set; here they are far more common.

`Cc1ccn2c(NC(=O)C(C)(C)Oc3ccc(Cl)cc3)c(-c3cccs3)nc2c1` gave Redox H2O2 prof 1, MT stabilizer 5, KCC2 mod -1.9 and b-catenin transl -2.
For COc1ccc(NC(=S)N(CCCN2CCC(C)CC2)Cc2cccs2)cc1Cl the results were Redox H2O2 prof 0, MT stabilizer 3, KCC2 mod 0.31, b-catenin transl 0, ROMK primary -5.2* and ROMK hit retest 0.055*.
`COc1cccc2sc(Nc3nnc(-c4ccc(F)cc4)o3)nc12` gave Redox H2O2 prof -1, MT stabilizer 9, b-catenin transl 0 and ROMK hit retest 0.17*.
`CC(=C\c1ccccc1)/C=C1/SC(=S)N(C(C(=O)O)C(C)C)C1=O` (stereo not drawn) gave Redox H2O2 prof 0, MT stabilizer 3, b-catenin transl 3 and ROMK hit retest 0.089.
Screening CC(=O)c1ccc2c(c1)OCCOCCOc1ccccc1OCCOCCO2 returned KCC2 mod 0.078 and b-catenin transl -3.
Screening CCOC(=O)C(=Cc1cc(=O)c(OC)co1)C(=O)OCC returned Redox H2O2 prof 0, MT stabilizer 25*, KCC2 mod 0.87, b-catenin transl 0, ROMK primary -4.1* and ROMK hit retest 0.048*.
COC(=O)c1sccc1NC(=O)c1c(C)c(-c2cccc(Cl)c2)nc2ccccc12 was read as Redox H2O2 prof 0, MT stabilizer 5, KCC2 mod -0.54 and b-catenin transl 0.
O=C(CSCc1ccccc1)NNC(=S)Nc1cccc(Cl)c1Cl was read as Redox H2O2 prof 4, MT stabilizer 1, KCC2 mod 3.6, b-catenin transl -5 and ROMK hit retest 0.079.
For COc1cc(/C=N/NC(=O)CSc2ccccn2)ccc1OC(C)C the results were KCC2 mod 1.6 and b-catenin transl -1.
Screening COc1ccc(Cc2nnc(SCC(=O)Nc3ncc(C)s3)o2)cc1 returned Redox H2O2 prof 2, MT stabilizer 3 and b-catenin transl 1.
For C=CCSc1nnc(C)c(/C=C/Nc2ccc(Cl)cc2)n1 the results were Redox H2O2 prof 0, MT stabilizer 3, KCC2 mod -0.79, b-catenin transl -6, ROMK primary -3* and ROMK hit retest 0.046*.
Screening O=C(O)CSc1ccnc2cc(Cl)ccc12 returned KCC2 mod 0.89, b-catenin transl 0 and ROMK primary -0.079.
CC(C)c1cccc(C(C)C)c1NC(=O)COC(=O)[C@H](C)NC(N)=O was read as Redox H2O2 prof -1, MT stabilizer 2, b-catenin transl 4 and ROMK primary -0.8.
`O=C(CC(=O)Nc1ccccn1)Nc1ccccn1` gave Redox H2O2 prof 0, MT stabilizer 3, b-catenin transl -3 and ROMK primary 0.03.
`COc1cccc(C(=O)N2CCCc3ccccc32)c1` gave Redox H2O2 prof 2, MT stabilizer 3, KCC2 mod -0.18 and b-catenin transl 1.
For COc1cc2cc(CN(Cc3cccnc3)C(=O)Nc3ccccc3F)c(=O)[nH]c2cc1OC the results were Redox H2O2 prof 0, MT stabilizer 2, KCC2 mod -0.57, b-catenin transl -2 and ROMK primary -0.23.
Screening Clc1ccc(-c2ccc(/C=N/Nc3cc(N4CCOCC4)nc(N4CCOCC4)n3)o2)cc1 returned Redox H2O2 prof 0, MT stabilizer 1, KCC2 mod 0.0051, b-catenin transl 3, ROMK primary -4* and ROMK hit retest 0.058*.
`CCOc1ccccc1CNS(=O)(=O)c1ccc2[nH]c(=O)sc2c1` gave Redox H2O2 prof 1, MT stabilizer 2, KCC2 mod -1.3, ROMK primary -3.5* and ROMK hit retest 0.075.
`COC(=NC(C)C)NC(C)C` gave KCC2 mod 0.28, b-catenin transl -1 and ROMK primary 0.058.
`COc1ccc(Cc2nn3c(-c4cc(OC)c(OC)c(OC)c4)nnc3s2)cc1` gave Redox H2O2 prof 1, MT stabilizer 5, b-catenin transl -1, ROMK primary -2.6* and ROMK hit retest inconclusive.
Screening COc1cccc(/C=C/C(=O)OCC(=O)NCCC2=CCCCC2)c1 returned Redox H2O2 prof -1, MT stabilizer 1, KCC2 mod -0.8, b-catenin transl 2 and ROMK primary -0.22.
`CCn1c(=S)[nH]c2ccccc21` gave Redox H2O2 prof 5, MT stabilizer 3, KCC2 mod -0.88 and b-catenin transl 0.
For COc1cc(NC(=O)c2cc(-c3cccs3)on2)cc(OC)c1OC the results were Redox H2O2 prof 2, MT stabilizer 54*, KCC2 mod -0.62, b-catenin transl 2, ROMK primary 4.1* and ROMK hit retest 0.084.
COc1cc(/C=C2\SC(=S)N(Nc3ccccc3)C2=O)ccc1O was read as Redox H2O2 prof -1, MT stabilizer 9, KCC2 mod 0.26 and b-catenin transl 1.
`COC(=O)c1ncccc1SC` gave Redox H2O2 prof 0, MT stabilizer 2, KCC2 mod -1.6, b-catenin transl -2 and ROMK primary -0.028.
Screening N#Cc1cc(-c2ccccc2)nc(Oc2ccccc2)n1 returned Redox H2O2 prof 1, MT stabilizer 3, KCC2 mod 0.044, b-catenin transl -2 and ROMK primary -0.087.
Nn1c(Nc2ccccc2)nc2sc3c(c2c1=O)CCC3 was read as Redox H2O2 prof -1, MT stabilizer 5 and b-catenin transl -4.
CCCCn1c(SCC(=O)Nc2cc(C)on2)nnc1-c1ccco1 was read as Redox H2O2 prof 0, MT stabilizer 2, KCC2 mod -0.47, b-catenin transl -1, ROMK primary 3.2* and ROMK hit retest 0.078.
For COc1ccc(C(=O)CCN2CCN(c3ccccc3F)CC2)cc1 the results were Redox H2O2 prof -1, MT stabilizer 4, KCC2 mod -1.3, b-catenin transl -4, ROMK primary -10* and ROMK hit retest 0.077.

Compound activity deposited in PubChem BioAssay by several laboratories.
